High-throughput results deposited in PubChem BioAssay by several laboratories.
iPSC survival up = increases survival of single human iPS cells. hiPSC single-cell survival, ATPlite luminescence; 100% = ROCK inhibitor wells, 0% = DMSO. survival enhancement, % at 20 µM. hit rate 0.044% among 360,000. AID 602274; in the data active = survival enhancement above about 18%;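 note: cells exposed to compounds for 16 hours before the ATP read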
ABCB6 inh 2 = human ABCB6 transporter inhibition. K562-ABCB6 porphyrin accumulation, flow cytometry, 1 h; hits give low values. hit rate 0.19% among 360,000. Q9NP58. AID 602162. fluorescence ratio to DMSO, % at 10 µM;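 active = fluorescence ratio to DMSO below 75%, the collection mean minus 3 SD; inconclusive = too few cells collected in the well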;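 note: signal is porphyrin accumulated inside mitochondria; lower ratio means ABCB6 inhibition with less porphyrin fluorescence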
MC4R antag cAMP = human MC4R antagonism in cAMP assay; P32245; MC4R-expressing cells, MTII-stimulated cAMP, LANCE TR-FRET; inhibition, % at 6.5 µM; hit rate 0.48% among 360,000;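 active = inhibition above its plate's cutoff, the mean of tested wells on that plate plus 3 SD, cut at about 29% in these data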
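Material – human MC4R-expressing U2OS cells · Repeats – no replicates · Detection – TR-FRET with Eu-cAMP and labeled anti-cAMP, 671 nm · Times – compound 30 min, challenge 1 h, detection 1 h · Compound – single nominal compound dose of 6.5 µM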
Tb MetRS inh = Trypanosoma brucei MetRS inhibition | inhibition, % at 11.9 µM | purified T. brucei MetRS, ATP depletion, Kinase-Glo luminescence | hit rate 0.4% among 360,000;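 active = inhibition above a per-plate cutoff of the control wells' mean inhibition plus 3 SD, cut at about 5.5% in these data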
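assay system = parasite MetRS enzyme | timing = 15 min preincubation, 2 h reaction, all 25 °C | evaluation = percent inhibition relative to median high and low control wells | medium = HEPES buffer containing pyrophosphatase, BSA, spermine, DTT | compound = single dose, 11.9 µM final nominal, 0.9% final DMSO | detection = Kinase-Glo luminescence, ATP depletion format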
Exocytosis inh = lytic granule exocytosis inhibition; TALL-104 LAMP-1 surface exposure, flow cytometry; cells stimulated with thapsigargin and PMA; AID 651702; hit rate 0.66% among 360,000; inhibition, % at 10 µM;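 active = inhibition above about 55%, limit read from the data; inconclusive = no clear call, values can overlap the other calls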
MC4R ag barr = human MC4R agonism via beta-arrestin; P32245; U2OS MC4R beta-arrestin complementation, luminescence; percent of melanotan II response, DMSO zero; activation, % at 8.9 µM; hit rate 0.98% among 360,000;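 active = activation above a per-plate cutoff, the mean activation of sample wells on that plate plus 3 SD, cut at about 8% in these data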
MC4R barr ag = human MC4R beta-arrestin agonism confirmation. shares compounds with MC4R ag barr. U2OS MC4R beta-arrestin recruitment, luminescence; scaled DMSO 0%, Melanotan II 100%. activation, % at 8.9 µM. hit rate 31% among 2,400. AID 602192;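 active = mean activation across replicates above the hit cutoff set in the earlier primary screen, cut at about 8% in these data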
MOR DOR agonist = activates mu-delta opioid heterodimer, MC4R agonist counter-screen; U2OS PathHunter beta-arrestin, beta-gal luminescence; percent of deltorphin B response, DMSO zero; AID 602194; shares compounds with MC4R ag barr; activation, % at 9.2 µM; hit rate 5.8% among 2,400;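 active = mean activation across replicates exceeds the hit threshold derived in the earlier primary screen, cut at about 18% in these data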
Target sequence (P35372 whole entry, looked up): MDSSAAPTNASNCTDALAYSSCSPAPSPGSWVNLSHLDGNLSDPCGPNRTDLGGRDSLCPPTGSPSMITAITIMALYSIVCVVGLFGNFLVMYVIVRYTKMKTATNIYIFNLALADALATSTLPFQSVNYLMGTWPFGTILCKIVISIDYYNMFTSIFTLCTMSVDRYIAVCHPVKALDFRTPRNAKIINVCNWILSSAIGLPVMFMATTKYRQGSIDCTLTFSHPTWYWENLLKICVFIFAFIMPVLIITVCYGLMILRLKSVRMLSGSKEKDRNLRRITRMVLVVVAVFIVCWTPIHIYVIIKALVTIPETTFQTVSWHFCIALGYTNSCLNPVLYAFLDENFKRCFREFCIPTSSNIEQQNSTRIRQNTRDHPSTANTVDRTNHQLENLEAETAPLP
Target sequence (P41143 whole entry, looked up): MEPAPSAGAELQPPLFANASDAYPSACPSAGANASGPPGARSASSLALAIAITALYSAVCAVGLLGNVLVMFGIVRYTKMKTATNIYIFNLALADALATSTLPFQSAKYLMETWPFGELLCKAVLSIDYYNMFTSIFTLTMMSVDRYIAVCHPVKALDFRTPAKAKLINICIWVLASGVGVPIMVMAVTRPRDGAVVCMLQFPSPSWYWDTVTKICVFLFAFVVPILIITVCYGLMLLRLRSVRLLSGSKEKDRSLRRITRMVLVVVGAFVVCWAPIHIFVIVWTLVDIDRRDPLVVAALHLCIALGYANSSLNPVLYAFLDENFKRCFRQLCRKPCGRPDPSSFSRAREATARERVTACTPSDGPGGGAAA
Of the large screens only hits and unclear results are named; the others gave an inactive call (follow-up assays come after a bar, where shown). This is a sample that favours compounds with a hit; in the whole collection about 2.6% have one here.

O=C(CSc1ccc(Cl)cc1)NC1CCCc2ccccc21 (stereo unspecified)	MC4R ag barr 11 | MC4R barr ag inactive | MOR DOR agonist inactive
CC/C(=N\n1nnnc1Nc1ccccc1)c1ccccc1	none
CCCCCCn1c(C)nc2c(c1=O)c1nc3ccccc3nc1n2/N=C/c1ccco1	MC4R ag barr 25 | MC4R barr ag inactive | MOR DOR agonist inactive
CCCCn1c(N2CCCC2)nc2c1c(=O)[nH]c(=O)n2C	none
c1ccc(-c2csc(Nc3nc(N4CCOCC4)nc(N4CCOCC4)n3)n2)cc1	MC4R ag barr 14 | MC4R barr ag 11 | MOR DOR agonist inactive
O=C1OCCC1Sc1nc2ccccc2c(=O)n1Cc1ccc(F)cc1 (stereo unspecified)	none
Cn1c(=O)c2sccc2n2c(CCCC(=O)N3CCN(c4ccccn4)CC3)nnc12	none
Cc1ccc(NC(=O)CCNC(=O)c2ccccc2Cl)cc1S(=O)(=O)N1CCOCC1	none
CCN1C(=O)/C(=C\N2CCN(c3ccc(F)cc3)CC2)SC1=S	MC4R ag barr 19 | MC4R barr ag inactive | MOR DOR agonist inactive
O=C(/C=C/c1cccc(Br)c1)N1CCN(c2cccc(C(F)(F)F)c2)CC1	none
CCOC(=O)c1c(CN(CC)CC)n(-c2ccccc2)c2ccc(O)cc12	none
O=C(OC(C(=O)NC1CCCCC1)c1ccc(C(F)(F)F)cc1)c1ccco1 (stereo unspecified)	MC4R ag barr 11 | MC4R barr ag inactive | MOR DOR agonist inactive
CC(C)(C)n1ncc2c(=O)n(CC(=O)N3CCCC3)cnc21	none
CC(=O)c1nn(-c2cccc(C)c2)cc1C(=O)c1cccc(Br)c1	MC4R ag barr 12 | MC4R barr ag inactive | MOR DOR agonist inactive
COc1ccc(C(=O)CSc2nnc(CNc3ccc(C)cc3C)o2)cc1	MC4R ag barr 11 | MC4R barr ag 11 | MOR DOR agonist inactive
CC(=O)Nc1ccc(NC(=O)c2c(-c3ccccc3Cl)noc2C)c(C)c1	none
CCOC(=O)c1c(C)[nH]c(C)c1C(=O)COC(=O)c1cc(OC)cc(OC)c1	none
CCOc1ccc(/C=N/OCC(=O)Nc2ccc(OCc3ccccc3)cc2)cc1OC	MC4R ag barr 13 | MC4R barr ag 8.2 | MOR DOR agonist inactive
COc1cccc(OC)c1C(=O)Nc1nc(COc2ccccc2)cs1	MC4R ag barr 12 | MC4R barr ag inactive | MOR DOR agonist inactive
O=C(Cn1cc(S(=O)(=O)Cc2ccccc2)c2ccccc21)Nc1ccccc1	MC4R ag barr 9.7 | MC4R barr ag inactive | MOR DOR agonist inactive
CCOC(=O)[C@H]1[C@H]2COc3cc(OC)ccc3[C@@H]2N2C(=O)CN(CC3CCCO3)C(=O)[C@@]12C (stereo partly specified)	none
COc1ccc(N2CCN(C(=O)C3CCCN(S(=O)(=O)c4ccc(C)cc4)C3)CC2)cc1 (stereo unspecified)	none
N#Cc1c(C(F)(F)F)cc(-c2cccs2)nc1SCc1cccnc1	MC4R ag barr 12 | MC4R barr ag inactive | MOR DOR agonist inactive
O=C(NC(=S)Nc1ccc(NC(=O)c2cccs2)cc1)c1cc2ccccc2o1	MC4R ag barr 26 | MC4R barr ag 9.6 | MOR DOR agonist inactive
O=C(NCc1cccnc1)Nc1cccc(Cl)c1Cl	none
C=CCNc1nc(C(F)(F)F)nc2c1nnn2Cc1ccccc1Cl	MC4R ag barr 12 | MC4R barr ag inactive | MOR DOR agonist inactive
Cc1ccccc1/C=N/n1c(-c2cc(-c3ccccc3)n[nH]2)n[nH]c1=S	MC4R ag barr 13 | MC4R barr ag inactive | MOR DOR agonist inactive
Cc1nc2ccccc2n1CCC(=O)O	none
C/C(=N\Nc1nncc2ccccc12)c1cccc(OC(F)F)c1	MC4R ag barr 17 | MC4R barr ag inactive | MOR DOR agonist inactive
O=C(N/C(=C/c1cccc(Br)c1)C(=O)N1CCOCC1)c1ccco1	none
COc1ccccc1NC(=O)C(Sc1ccccc1)c1ccccc1 (stereo unspecified)	none
CCN(CC(=O)Nc1c(F)cccc1F)C(=O)CNC(=O)c1sc2ccccc2c1Cl	none
Cc1c(C(=O)Nc2cccc([N+](=O)[O-])c2)csc1-c1ccccc1	MC4R ag barr 13.9 | MC4R barr ag inactive | MOR DOR agonist inactive
CC(=O)N1CCOc2ccc(S(=O)(=O)N3CCC(C(=O)NCc4ccccc4)CC3)cc21	none
COc1ccc(CN(C)CC2CCCN(CCc3ccc(Cl)cc3)C2)cc1OC (stereo unspecified)	none
CCOC(=O)Nc1sc(C)c(C)c1C(=O)OCC	MC4R ag barr 10 | MC4R barr ag inactive | MOR DOR agonist inactive
Cc1nn(C)cc1CN(C)C(=O)c1cc(-c2ccccc2)nc2ccc(Br)cc12	none
Cc1nn(-c2ccccc2)nc1C(=O)Nc1ccc2[nH]ncc2c1	MC4R ag barr 23.0 | MC4R barr ag 13.1 | MOR DOR agonist inactive
COc1ccccc1NC(=O)Nc1nc(C(N)CCc2ccccc2)cs1 (stereo unspecified)	none
CC1(C)CC(=O)C=C(NCc2ccccc2)C1	none
O=C(CNC(=S)NC(=O)c1ccc(Br)o1)c1ccccc1	MC4R ag barr 11 | MC4R barr ag inactive | MOR DOR agonist inactive
COc1cccc(-c2cnc3c(NC(C)=O)cc(-c4ccc(C(=O)N5CCOCC5)cc4)cn23)c1	MC4R ag barr 15 | MC4R barr ag 20 | MOR DOR agonist inactive
OC(CNCCc1ccc(C(F)(F)F)cc1)COc1ccc2ccccc2c1 (stereo unspecified)	MC4R ag barr 12 | MC4R barr ag 9.4 | MOR DOR agonist inactive
Cc1ccc2nc(-c3ccc(NC(=O)CN4C(=O)NC(C)(c5ccc(OC(F)F)cc5)C4=O)cc3)sc2c1 (stereo unspecified)	MC4R ag barr 18 | MC4R barr ag inactive | MOR DOR agonist inactive
CCSc1ccc(-c2nn(-c3ccccc3)cc2/C=C(/C#N)C(=O)NCCCOC)cc1	MC4R ag barr 22 | MC4R barr ag 40 | MOR DOR agonist 19
COc1ccc(C(=O)OCc2cc3cccc(C)c3[nH]c2=O)cc1	MC4R ag barr 15 | MC4R barr ag inactive | MOR DOR agonist inactive
